Source: ChEMBL document CHEMBL3774328, “Optimization by Molecular Fine Tuning of Dihydro-β-agarofuran Sesquiterpenoids as Reversers of P-Glycoprotein-Mediated Multidrug Resistance” (J Med Chem, 2016)

Experiments:
[1] = target: T1, ATP-dependent translocase ABCB1 (Homo sapiens, UniProt P08183); experiment: Inhibition of human MDR1 expressed in mouse NIH/3T3 cells assessed as inhibition of daunomycin efflux incubated for 30 mins by flow cytometry; assay type: cell-based, NIH3T3
Procedure, shortened: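 Ki for DNM efflux. MDR1-G185 NIH-3T3 cells were incubated 30 min at 37 °C with DNM (2 μM) and varying compound concentrations, then read by flow cytometry. Fluorescence was converted to % P-gp inhibition, normalized to cells treated with 5 mM sodium orthovanadate (100%). Ki was fitted from I = (Imax × S)/(Ki + S). Mean ± SD of three independent experiments in triplicate.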

[2] = Intrinsic cytotoxicity against mouse NIH/3T3 cells transfected with human MDR1 by MTT assay; assay type: ADME, cell-based, NIH3T3
Procedure, shortened: (§1)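 Intrinsic cytotoxicity was measured by MTT in parental NIH-3T3 and MDR1-G185 cells. CC50 came from a four-parameter logistic fit. The top tested concentration was 60 μM, limited by DMSO toxicity, and growth at 60 μM is given as % of untreated control. Mean ± SD of three independent experiments in duplicate.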

[3] = Intrinsic cytotoxicity against mouse NIH/3T3 cells by MTT assay; assay type: cell-based, NIH3T3; procedure, shortened: as §1
[4] = Intrinsic cytotoxicity against mouse NIH/3T3 cells transfected with human MDR1 assessed as cell growth at 60 uM by MTT assay; assay type: ADME, cell-based, NIH3T3; conditions: read-out: Activity; procedure, shortened: as §1
[5] = target: T1, ATP-dependent translocase ABCB1; experiment: Inhibition of human MDR1 expressed in mouse NIH/3T3 cells assessed as reduction in daunomycin IC50 at 1 uM by MTT assay; assay type: cell-based; conditions: nih3t3, 1 µM
Procedure, shortened: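 Parental NIH-3T3 and MDR1-G185 cells were grown in DMEM with 10% iFBS. They were exposed to increasing DNM or VLB (up to 500 ng/mL) with or without compound at fixed 1, 3 or 10 μM. Growth was read by MTT, and IC50 came from a four-parameter logistic fit. Mean ± SD of two independent experiments in triplicate.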

[6] = target: T1, ATP-dependent translocase ABCB1; experiment: Inhibition of human MDR1 expressed in mouse NIH/3T3 cells assessed as reduction in daunomycin IC50 at 3 uM by MTT assay; assay type: cell-based; conditions: nih3t3, 3 µM
Procedure, shortened: (§2)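 Parental NIH-3T3 and MDR1-G185 cells were grown in DMEM with 10% iFBS. They were exposed to increasing DNM or VLB (up to 500 ng/mL) with or without compound at fixed 1, 3 or 10 μM. Growth was read by MTT, and IC50 came from a four-parameter logistic fit. Reversal index = IC50 without compound / IC50 with compound in MDR1 cells. Mean ± SD of two independent experiments in triplicate.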

[7] = target: T1, ATP-dependent translocase ABCB1; experiment: Inhibition of human MDR1 expressed in mouse NIH/3T3 cells assessed as reduction in daunomycin IC50 at 10 uM by MTT assay; assay type: cell-based; conditions: nih3t3, 10 µM; procedure, shortened: as §2
[8] = target: T1, ATP-dependent translocase ABCB1; experiment: Inhibition of human MDR1 expressed in mouse NIH/3T3 cells assessed as reduction in vinblastine IC50 at 1 uM by MTT assay; assay type: cell-based; conditions: nih3t3, 1 µM; procedure, shortened: as §2
[9] = target: T1, ATP-dependent translocase ABCB1; experiment: Inhibition of human MDR1 expressed in mouse NIH/3T3 cells assessed as reduction in vinblastine IC50 at 3 uM by MTT assay; assay type: cell-based; conditions: nih3t3, 3 µM; procedure, shortened: as §2
[10] = target: T1, ATP-dependent translocase ABCB1; experiment: Inhibition of human MDR1 expressed in mouse NIH/3T3 cells assessed as reduction in vinblastine IC50 at 10 uM by MTT assay; assay type: cell-based; conditions: nih3t3, 10 µM; procedure, shortened: as §2
[11] = target: T1, ATP-dependent translocase ABCB1; experiment: Potency index, ratio of daunomycin reversal index to compound reversal index for human MDR1 expressed in mouse NIH/3T3 cells at 1 uM; assay type: cell-based; conditions: nih/3t3, 1 µM
Procedure, shortened: (§3)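 Each RI comes from the MTT dose-response of DNM or VLB (up to 500 ng/mL), with or without modulator.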

[12] = target: T1, ATP-dependent translocase ABCB1; experiment: Potency index, ratio of vinblastine reversal index to compound reversal index for human MDR1 expressed in mouse NIH/3T3 cells at 1 uM; assay type: cell-based; conditions: nih/3t3, 1 µM; procedure, shortened: as §3
[13] = Intrinsic cytotoxicity against mouse NIH/3T3 cells assessed as cell growth at 60 uM by MTT assay; assay type: cell-based, NIH3T3; conditions: read-out: Activity; procedure, shortened: as §1

T1 sequence (P08183 whole entry): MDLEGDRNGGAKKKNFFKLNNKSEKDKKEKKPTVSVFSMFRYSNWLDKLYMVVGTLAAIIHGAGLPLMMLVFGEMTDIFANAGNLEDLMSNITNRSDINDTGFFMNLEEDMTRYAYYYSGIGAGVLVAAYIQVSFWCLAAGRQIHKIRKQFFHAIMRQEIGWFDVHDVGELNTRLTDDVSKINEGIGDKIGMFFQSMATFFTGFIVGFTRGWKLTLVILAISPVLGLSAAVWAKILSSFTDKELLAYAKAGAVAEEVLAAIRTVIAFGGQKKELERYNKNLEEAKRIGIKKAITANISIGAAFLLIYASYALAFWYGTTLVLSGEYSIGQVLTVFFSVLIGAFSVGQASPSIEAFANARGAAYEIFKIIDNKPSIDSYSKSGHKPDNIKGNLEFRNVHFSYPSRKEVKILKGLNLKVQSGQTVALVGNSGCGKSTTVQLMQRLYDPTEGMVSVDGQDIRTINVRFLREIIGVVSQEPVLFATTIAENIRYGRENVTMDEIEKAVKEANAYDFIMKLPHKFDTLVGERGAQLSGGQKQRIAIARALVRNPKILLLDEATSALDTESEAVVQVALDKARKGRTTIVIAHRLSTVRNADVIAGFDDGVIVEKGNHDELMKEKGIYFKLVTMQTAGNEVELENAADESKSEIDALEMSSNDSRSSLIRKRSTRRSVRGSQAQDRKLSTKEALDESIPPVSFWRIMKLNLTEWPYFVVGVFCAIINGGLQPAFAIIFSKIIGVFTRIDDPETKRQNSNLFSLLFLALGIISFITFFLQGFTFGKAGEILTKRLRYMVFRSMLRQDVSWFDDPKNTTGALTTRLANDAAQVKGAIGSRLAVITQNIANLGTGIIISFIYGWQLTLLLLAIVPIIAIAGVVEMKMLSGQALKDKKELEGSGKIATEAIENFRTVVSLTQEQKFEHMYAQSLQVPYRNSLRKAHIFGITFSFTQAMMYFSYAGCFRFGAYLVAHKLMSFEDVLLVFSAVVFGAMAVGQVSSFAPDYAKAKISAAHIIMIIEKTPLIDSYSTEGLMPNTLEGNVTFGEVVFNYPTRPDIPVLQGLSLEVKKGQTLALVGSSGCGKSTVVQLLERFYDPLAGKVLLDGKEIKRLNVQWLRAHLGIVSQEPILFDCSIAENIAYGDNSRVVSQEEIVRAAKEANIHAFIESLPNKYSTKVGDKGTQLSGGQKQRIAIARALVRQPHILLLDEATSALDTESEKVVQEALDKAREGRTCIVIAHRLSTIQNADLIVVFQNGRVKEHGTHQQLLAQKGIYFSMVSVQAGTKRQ

| Compound | Ki [1] [µM] | CC50 [2] [µM] | CC50 [3] [µM] | viability at 60 µM [4] [%] | fold change (FC) [5] | fold change (FC) [6] | fold change (FC) [7] | fold change (FC) [8] | fold change (FC) [9] | fold change (FC) [10] | Ratio [11] | Ratio [12] | viability at 60 µM [13] [%] |
| --- | --- | --- | --- | --- | --- | --- | --- | --- | --- | --- | --- | --- | --- |
| CC(=O)O[C@H]1CC[C@](C)(O)[C@]23OC(C)(C)[C@H]([C@H](OC(=O)/C=C/c4ccccc4)[C@H](OC(=O)c4ccccc4)[C@]12C)[C@H]3OC(=O)CCC(=O)N(C(=O)NC1CCCCC1)C1CCCCC1 | 0.19 | > 60 | 56.4 | 72.8 | 15.8 | 19.5 | 24.9 | 27.4 | 36.1 | 90 | 3 | 3 | – |
| CC(=O)O[C@H]1CC[C@](C)(O)[C@]23OC(C)(C)[C@H]([C@H](OC(=O)/C=C/c4ccccc4)[C@H](OC(=O)c4ccccc4)[C@]12C)[C@H]3OC(=O)c1cnccn1 | 1.74 | > 60 | > 60 | 86.2 | 2.3 | 4 | 9 | 3.7 | 8.8 | 20.6 | – | – | 66.3 |
